Results reported in ChEMBL document CHEMBL1255290, “Characterization of a novel human immunodeficiency virus type 1 protease inhibitor, A-790742” (Antimicrob Agents Chemother, 2008).

What was measured:
[1] = test system: Human immunodeficiency virus 1; assay: (§1) Antiviral activity against HIV1 P9 infected in human MT4 cells derived from viral passages with A-790742 harboring protease V82V/L and I84V mutation assessed as reduction in viral cytopathogenicity treated 1 hr post infection measured 5 days post infection by MTT assay relative to wild type HIV1 pNL4-3; type: functional
Procedure, shortened: (§2)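 For the assay, 10⁶ MT-4 cells were infected at MOI 0.003, washed after 1 h, and plated at 10⁴ cells/well with eight serial compound dilutions in triplicate (0.5% DMSO final). MTT cytopathic read-out at day 5; EC50 from dose-response fitting.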

[2] = test system: Human immunodeficiency virus 1; assay: as §1, with “P15” for “P9”, “L33L/F, K45I, V82L,” for “V82V/L”; type: functional; procedure, shortened: as §2
[3] = test system: Human immunodeficiency virus 1; assay: as §1, with “P21” for “P9”, “L23I, L33F, K45I, A71A/V, V77I, V82L,” for “V82V/L”; type: functional; procedure, shortened: as §2
[4] = test system: Human immunodeficiency virus 1; assay: as §1, with “P13” for “P9”, “M46I, L63P, A71V,” for “V82V/L”, “V82G” for “I84V”, “RF” for “pNL4-3”; type: functional; procedure, shortened: as §2
[5] = test system: Human immunodeficiency virus 1; assay: Antiviral activity against HIV1 clone1 infected in HEK293 cells harboring A-790742-selected protease I84V mutation assessed as reduction in viral replication by luciferase reporter gene assay relative to wild type HIV1 pNL4-3; type: functional
Procedure, shortened: (§3)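 Single-cycle assay: HEK-293 cells were cotransfected with luciferase-reporter HIV-1 protease clones plus a VSV-G expression vector. After 4 h, cells were replated at 2 × 10⁴/well over serial inhibitor dilutions in triplicate. Pseudovirus collected at 48 h infected fresh HEK-293 (10⁴/well). Luciferase read 48 h later gave % inhibition versus untreated and EC50. Fold change against WT pNL4-3-Luc (clones 1-4) or RF-Luc (clone 5) is the mean of three experiments.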

[6] = test system: Human immunodeficiency virus 1; assay: Antiviral activity against HIV1 clone2 infected in HEK293 cells harboring A-790742-selected protease V82L mutation assessed as reduction in viral replication by luciferase reporter gene assay relative to wild type HIV1 pNL4-3; type: functional; procedure, shortened: as §3
[7] = test system: Human immunodeficiency virus 1; assay: Antiviral activity against HIV1 clone3 infected in HEK293 cells harboring A-790742-selected protease L33F, K45I, V82L, and I84V mutation assessed as reduction in viral replication by luciferase reporter gene assay relative to wild type HIV1 pNL4-3; type: functional; procedure, shortened: as §3
[8] = test system: Human immunodeficiency virus 1; assay: Antiviral activity against HIV1 clone4 infected in HEK293 cells harboring A-790742-selected protease L33F, A71V, G73S, V77I, V82L, and I84V mutation assessed as reduction in viral replication by luciferase reporter gene assay relative to wild type HIV1 pNL4-3; type: functional; procedure, shortened: as §3
[9] = test system: Human immunodeficiency virus 1; assay: Antiviral activity against HIV1 clone5 infected in HEK293 cells harboring A-790742-selected protease L63P, A71V, and V82G mutation assessed as reduction in viral replication by luciferase reporter gene assay relative to wild type HIV1 RF; type: functional; procedure, shortened: as §3
[10] = test system: Human immunodeficiency virus 1; assay: Antiviral activity against wild-type HIV1 pNL4-3 infected in human MT4 cells assessed as reduction in viral cytopathogenicity treated 1 hr post infection measured 5 days post infection in presence of 50% human serum by MTT assay; type: functional, organism-based; conditions: Human immunodeficiency virus 1, pNL4-3, MT4
[11] = test system: Human immunodeficiency virus 1; assay: Antiviral activity against HIV1 P25 infected in human MT4 cells harboring protease L10F, G16E, V32I, M46I, I47A, H69Y, I84V, and T91S mutation derived from viral passages with Lopinavir assessed as reduction in viral cytopathogenicity treated 1 hr post infection measured 5 days post infection by MTT assay; type: functional, organism-based; conditions: Human immunodeficiency virus 1, P25, MT4; procedure, shortened: as §2
[12] = test system: Human immunodeficiency virus 1; assay: Antiviral activity against HIV1 isolate 7 infected in human MT4 cells obtained from protease inhibitor-resistant patient harboring protease L10I, M46M/L, G48V, I54V, L63P, A71V, I72M, V77I, V82A, L90M, I93L mutation derived from viral passages with Lopinavir assessed as reduction in viral cytopathogenicity treated 1 hr post infection measured 5 days post infection by MTT assay relative to wild …; type: functional
[13] = test system: Human immunodeficiency virus 1; assay: Antiviral activity against HIV1 isolate 8 infected in human MT4 cells obtained from protease inhibitor-resistant patient harboring protease L10I, I13V, L33F, E34Q, R41K, M46I, I54V, K55R, R57K, Q58E, I62V, L63P, A71V, I72I/T, G73S, V82A, I84V, L90M mutation derived from viral passages with Lopinavir assessed as reduction in viral cytopathogenicity treated 1 hr post infection measured 5 days post …; type: functional
[14] = test system: Human immunodeficiency virus 1; assay: Antiviral activity against HIV1 isolate 9 infected in human MT4 cells obtained from protease inhibitor-resistant patient harboring protease L10I, I15I/V, K20R, L33F, E35D, M36I, N37D, R41K, K43I, M46I, I54V, I62V, L63P, A71T, I72T, V82A, I84V, L90M, I93L mutation derived from viral passages with Lopinavir assessed as reduction in viral cytopathogenicity treated 1 hr post infection measured 5 days …; type: functional
[15] = test system: Human immunodeficiency virus 1; assay: Antiviral activity against HIV1 isolate 10 infected in human MT4 cells obtained from protease inhibitor-resistant patient harboring protease L10I, I13V, K20R, L33F, E35D, M36I, N37D, I54L, Q58E, I62V, L63P, A71V, V82A, I84V, L90M mutation derived from viral passages with Lopinavir assessed as reduction in viral cytopathogenicity treated 1 hr post infection measured 5 days post infection by MTT …; type: functional
[16] = test system: Human immunodeficiency virus 1; assay: Antiviral activity against HIV1 isolate 11 infected in human MT4 cells obtained from protease inhibitor-resistant patient harboring protease L10I, I15V, K20R, E21Q, E35D, M36I, N37D, R41K, M46L, I54V, I62V, L63P, A71V, T74D, P79A, V82T, I84V, I85V, L90M, I93L mutation derived from viral passages with Lopinavir assessed as reduction in viral cytopathogenicity treated 1 hr post infection measured …; type: functional
[17] = test system: Human immunodeficiency virus 1; assay: Antiviral activity against HIV1 isolate 12 infected in human MT4 cells obtained from protease inhibitor-resistant patient harboring protease L10I, I13V, K20I, E35D, M36I, M46I, I50V, I54V, R57K, I62V, L63P, A71V, V82A, L89V, L90M, Q92K mutation derived from viral passages with Lopinavir assessed as reduction in viral cytopathogenicity treated 1 hr post infection measured 5 days post infection by …; type: functional
[18] = test system: Human immunodeficiency virus 1; assay: Antiviral activity against HIV1 isolate 13 infected in human MT4 cells obtained from protease inhibitor-resistant patient harboring protease L10I, K14R, L33F, E34Q, R41K, K45R, M46I, I50V, K55R, L63P, A71V, G73T, V77I, V82A, L90M, I93L mutation derived from viral passages with Lopinavir assessed as reduction in viral cytopathogenicity treated 1 hr post infection measured 5 days post infection by …; type: functional
[19] = test system: Human immunodeficiency virus 1; assay: Antiviral activity against HIV1 isolate 6 infected in human MT4 cells obtained from protease inhibitor-resistant patient harboring protease L10I, L24I, M46I, I54V, K55R, Q58E, L63P, I64V, A71V, V82A, T91A mutation derived from viral passages with Lopinavir assessed as reduction in viral cytopathogenicity treated 1 hr post infection measured 5 days post infection by MTT assay relative to wild type …; type: functional
[20] = test system: Human immunodeficiency virus 1; assay: Antiviral activity against wild-type HIV1 pNL4-3 infected in human MT4 cells assessed as reduction in viral cytopathogenicity treated 1 hr post infection measured 5 days post infection in absence of human serum by MTT assay; type: functional, organism-based; conditions: Human immunodeficiency virus 1, pNL4-3, MT4; procedure, shortened: as §2
[21] = test system: Human immunodeficiency virus 1; assay: Antiviral activity against wild-type HIV1 RF infected in human MT4 cells assessed as reduction in viral cytopathogenicity treated 1 hr post infection measured 5 days post infection in absence of human serum by MTT assay; type: functional, organism-based; conditions: Human immunodeficiency virus 1, RF; procedure, shortened: as §2
[22] = test system: Human immunodeficiency virus 1; assay: Antiviral activity against HIV1 A17 infected in human MT4 cells harboring protease L10F, V32I, M46I, I47V, Q58E, and I84V mutation derived from viral passages with Lopinavir assessed as reduction in viral cytopathogenicity treated 1 hr post infection measured 5 days post infection by MTT assay; type: functional, organism-based; conditions: Human immunodeficiency virus 1, A17, MT4; procedure, shortened: as §2
[23] = test system: Human immunodeficiency virus 1; assay: Antiviral activity against HIV1 B26 infected in human MT4 cells harboring protease L33F, K45I, M46I, I50V, I54V, A71V, and V82F mutation derived from viral passages with Lopinavir assessed as reduction in viral cytopathogenicity treated 1 hr post infection measured 5 days post infection by MTT assay; type: functional, organism-based; conditions: Human immunodeficiency virus 1, B26, MT4; procedure, shortened: as §2
[24] = test system: Human immunodeficiency virus 1; assay: Antiviral activity against HIV1 isolate 2 infected in human MT4 cells obtained from protease inhibitor-resistant patient harboring protease L10I, I15V, G16E, K20R, E35D, M36I, R41K, I54A, R57K, Q61D, A71V, I72R, V82A, L89I, L90M, Q92K mutation derived from viral passages with Lopinavir assessed as reduction in viral cytopathogenicity treated 1 hr post infection measured 5 days post infection by …; type: functional
[25] = test system: Human immunodeficiency virus 1; assay: Antiviral activity against HIV1 isolate 3 infected in human MT4 cells obtained from protease inhibitor-resistant patient harboring protease L10I, E35D, N37D, […], I54V, L63P, A71V, T74P, I84V, L90M, I93L mutation derived from viral passages with Lopinavir assessed as reduction in viral cytopathogenicity treated 1 hr post infection measured 5 days post infection by MTT assay relative to wild type …; type: functional
[26] = test system: Human immunodeficiency virus 1; assay: Antiviral activity against HIV1 isolate 4 infected in human MT4 cells obtained from protease inhibitor-resistant patient harboring protease N37T, M46I, Q58E, I64V, T74K, V77I, V82F, L90M mutation derived from viral passages with Lopinavir assessed as reduction in viral cytopathogenicity treated 1 hr post infection measured 5 days post infection by MTT assay relative to wild type HIV1 pNL4-3; type: functional
[27] = test system: Human immunodeficiency virus 1; assay: Antiviral activity against HIV1 isolate 5 infected in human MT4 cells obtained from protease inhibitor-resistant patient harboring protease L10F, I15V, M46I, L63P, A71V, I72L, V82T, I84V, I85V, L90M mutation derived from viral passages with Lopinavir assessed as reduction in viral cytopathogenicity treated 1 hr post infection measured 5 days post infection by MTT assay relative to wild type HIV1 …; type: functional

SMILES	Ratio EC50 [1]	Ratio EC50 [2]	Ratio EC50 [3]	Ratio EC50 [4]	Ratio EC50 [5]	Ratio EC50 [6]	Ratio EC50 [7]	Ratio EC50 [8]	Ratio EC50 [9]	EC50 [10] [nM]	EC50 [11] [nM]	also measured
CC(C)c1nc(CN(C)C(=O)N[C@H](C(=O)N[C@@H](Cc2ccccc2)C[C@H](O)[C@H](Cc2ccccc2)NC(=O)OCc2cncs2)C(C)C)cs1 [RITONAVIR]	26.7	29	>141	79	3	7	79	14	1386			
CC(C)CN(C[C@@H](O)[C@H](Cc1ccccc1)NC(=O)O[C@H]1CO[C@H]2OCC[C@H]21)S(=O)(=O)c1ccc(N)cc1					1	1	12	7	59	40	857	
CC(C)(C)NC(=O)[C@@H]1C[C@@H]2CCCC[C@@H]2CN1C[C@@H](O)[C@H](Cc1ccccc1)NC(=O)[C@H](CC(N)=O)NC(=O)c1ccc2ccccc2n1	3	4	5	21	1	1	0.4	1	28			
CC(C)CN(C[C@@H](O)[C@H](Cc1ccccc1)NC(=O)O[C@H]1CCOC1)S(=O)(=O)c1ccc(N)cc1	9	11	34	41	1	1	12	2	41			
CC(C)(C)NC(=O)[C@@H]1CN(Cc2cccnc2)CCN1C[C@@H](O)C[C@@H](Cc1ccccc1)C(=O)N[C@H]1c2ccccc2C[C@H]1O.O	3	5	14	31	1	1	5	2	76			
COC(=O)N[C@H](C(=O)N[C@@H](Cc1ccccc1)[C@@H](O)CN(Cc1ccc(-c2ccccn2)cc1)NC(=O)[C@@H](NC(=O)OC)C(C)(C)C)C(C)(C)C [ATAZANAVIR]	6	14	145	31	1	1	34	16	39	11	355	Ratio EC50 [12]: 25; Ratio EC50 [13]: 32; Ratio EC50 [14]: 22; Ratio EC50 [15]: 56; Ratio EC50 [16]: 43; Ratio EC50 [17]: 3; Ratio EC50 [18]: 5; Ratio EC50 [19]: 15; EC50 [20]: 4 nM; EC50 [21]: 7 nM; EC50 [22]: 296 nM; EC50 [23]: 51 nM; Ratio EC50 [24]: 172; Ratio EC50 [25]: 89; Ratio EC50 [26]: 5; Ratio EC50 [27]: 18
CCC[C@@]1(CCc2ccccc2)CC(O)=C([C@H](CC)c2cccc(NS(=O)(=O)c3ccc(C(F)(F)F)cn3)c2)C(=O)O1								6		7840		EC50 [20]: 184 nM; EC50 [21]: 204 nM; EC50 [22]: 360 nM
Cc1c(O)cccc1C(=O)N[C@@H](CSc1ccccc1)[C@H](O)CN1C[C@H]2CCCC[C@H]2C[C@H]1C(=O)NC(C)(C)C	5	6	>93	67	1	1	3	2	203			
Cc1cccc(C)c1OCC(=O)N[C@@H](Cc1ccccc1)[C@@H](O)C[C@H](Cc1ccccc1)NC(=O)[C@H](C(C)C)N1CCCNC1=O [LOPINAVIR]											> 10000	
